ChEMBL document CHEMBL2040849, “Synthesis and antimicrobial evaluation of 3-methanone-6-substituted-benzofuran derivatives” (2012)
Converted amounts (≈) assume the structure as drawn.

Tests used:
Type in all cases: functional
Bacillus subtilis = experiment: Antibacterial activity against Bacillus subtilis ATCC 33712 after 24 hrs by microtiter broth dilution method; settings: ATCC 33712, 24 h
Summary of the method: (§1)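 Compounds dissolved in DMSO and serially diluted by microtiter broth dilution following NCCLS guidance. Plates incubated at 37 °C for 24 h. MIC80 (ug/mL) taken as the lowest concentration inhibiting visible growth. Ceftazidime, cefotaxime, cefradine and sodium penicillin served as reference drugs.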

Staphylococcus aureus [1] = experiment: Antibacterial activity against Staphylococcus aureus ATCC 29213 after 24 hrs by microtiter broth dilution method; settings: ATCC 29213, 24 h; summary of the method: as §1
Escherichia coli = experiment: Antibacterial activity against Escherichia coli ATCC 11303 after 24 hrs by microtiter broth dilution method; settings: ATCC 11303, 24 h; summary of the method: as §1
Staphylococcus aureus [2] = experiment: Antibacterial activity against methicillin-resistant Staphylococcus aureus ATCC 700699 after 24 hrs by microtiter broth dilution method; settings: ATCC 700699, 24 h
Summary of the method: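 Compounds dissolved in DMSO and serially diluted in microtiter broth following NCCLS guidance. Plates were incubated at 37 °C for 24 h. MIC80 was read as the lowest concentration inhibiting visible growth of the organism, in µg/mL.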

Pseudomonas aeruginosa = experiment: Antibacterial activity against Pseudomonas aeruginosa ATCC 49189 after 24 hrs by microtiter broth dilution method; settings: ATCC 49189, 24 h; summary of the method: as §1

Row | SMILES | MIC80 (Bacillus subtilis) [µg/mL] | MIC80 (Staphylococcus aureus [1]) [µg/mL] | MIC80 (Escherichia coli) [µg/mL] | MIC80 (Staphylococcus aureus [2]) [µg/mL] | MIC80 (Pseudomonas aeruginosa) [µg/mL]
1 | CC1(C)S[C@@H]2[C@H](NC(=O)Cc3ccccc3)C(=O)N2[C@H]1C(=O)[O-].[Na+] [PENICILLIN G SODIUM] | < 0.39 | 3.12 | 0.78 | 3.12 | 
2 | CC(=O)c1c(-c2ccc(C)o2)oc2cc(OCCc3nc(-c4ccccc4)oc3C)ccc12 | > 200 | > 200 | > 200 | > 200 | > 200
3 | COc1ccc(-c2cc3ccc(OCCc4nc(-c5ccccc5)oc4C)cc3o2)cc1 | 50 (≈ 118 µM) | > 200 | > 200 | > 200 | > 200
4 | Cc1ccc(-c2oc3cc(OCCc4nc(-c5ccccc5)oc4C)ccc3c2C(=O)c2ccc(C(F)(F)F)cc2)o1 | > 200 | > 200 | > 200 | > 200 | > 200
5 | COc1cc(C(=O)c2c(-c3ccc(C)o3)oc3cc(OCCc4nc(-c5ccccc5)oc4C)ccc23)cc(OC)c1OC | > 200 | 12.5 (≈ 21.1 µM) | > 200 | > 200 | > 200
6 | CO/N=C(\C(=O)N[C@@H]1C(=O)N2C(C(=O)O)=C(COC(C)=O)CS[C@H]12)c1csc(N)n1 [CEFOTAXIME] | 0.78 (≈ 1.71 µM) | 3.12 (≈ 6.85 µM) | > 200 | 3.12 (≈ 6.85 µM) | 
7 | COc1ccc(-c2oc3cc(OCCc4nc(-c5ccccc5)oc4C)ccc3c2C(C)=O)cc1 | > 200 | > 200 | > 200 | > 200 | > 200
8 | CC1=C(C(=O)O)N2C(=O)[C@@H](NC(=O)[C@H](N)C3=CCC=CC3)[C@H]2SC1 [CEPHRADINE] | 50 (≈ 143 µM) | > 200 | 25 (≈ 71.5 µM) | > 200 | > 200
9 | Cc1ccc(-c2cc3ccc(OCc4ccccc4)cc3o2)o1 | > 200 | > 200 | > 200 | 12.5 (≈ 41.1 µM) | > 200
10 | Cc1ccc(-c2oc3cc(OCCc4nc(-c5ccccc5)oc4C)ccc3c2C(=O)c2ccco2)o1 | > 200 | > 200 | > 200 | > 200 | > 200
11 | CC(C)(O/N=C(\C(=O)N[C@@H]1C(=O)N2C(C(=O)[O-])=C(C[n+]3ccccc3)CS[C@H]12)c1csc(N)n1)C(=O)O [CEFTAZIDIME] | 6.25 (≈ 11.4 µM) | 0.78 (≈ 1.43 µM) | > 200 | 12.5 (≈ 22.9 µM) | 12.5 (≈ 22.9 µM)
12 | Cc1oc(-c2ccccc2)nc1CCOc1ccc2cc(-c3ccccc3)oc2c1 | > 200 | > 200 | > 200 | > 200 | > 200
13 | CC(=O)c1c(-c2ccc(C)o2)oc2cc(O)ccc12 | 12.5 (≈ 48.8 µM) | 6.25 (≈ 24.4 µM) | 12.5 (≈ 48.8 µM) | 6.25 (≈ 24.4 µM) | 12.5 (≈ 48.8 µM)
14 | Oc1ccc2cc(-c3ccccc3)oc2c1 | 3.12 (≈ 14.8 µM) | 6.25 (≈ 29.7 µM) | 6.25 (≈ 29.7 µM) | 1.56 (≈ 7.42 µM) | 0.78 (≈ 3.71 µM)
15 | Cc1ccc(-c2cc3ccc(O)cc3o2)o1 | 1.56 (≈ 7.28 µM) | 1.56 (≈ 7.28 µM) | 3.12 (≈ 14.6 µM) | 3.12 (≈ 14.6 µM) | 0.78 (≈ 3.64 µM)
16 | COc1ccc(-c2oc3cc(OCCc4nc(-c5ccccc5)oc4C)ccc3c2C(=O)/C=C/c2cc(OC)c(OC)c(OC)c2)cc1 | > 200 | > 200 | > 200 | > 200 | > 200
17 | COc1ccc(-c2cc3ccc(OCc4ccccc4)cc3o2)cc1 | > 200 | > 200 | > 200 | > 200 | > 200
18 | COc1cc(NCc2c(-c3ccccc3)oc3cc(OCCc4nc(-c5ccccc5)oc4C)ccc23)cc(OC)c1OC | > 200 | > 200 | > 200 | > 200 | > 200
19 | COc1cc(/N=C/c2c(-c3ccccc3)oc3cc(OCCc4nc(-c5ccccc5)oc4C)ccc23)cc(OC)c1OC | > 200 | 3.12 (≈ 5.3 µM) | > 200 | > 200 | > 200
20 | c1ccc(COc2ccc3cc(-c4ccccc4)oc3c2)cc1 | 100 (≈ 333 µM) | 100 (≈ 333 µM) | > 200 | > 200 | 100 (≈ 333 µM)
21 | COc1ccc(-c2cc3ccc(O)cc3o2)cc1 | 1.56 (≈ 6.49 µM) | 1.56 (≈ 6.49 µM) | 3.12 (≈ 13 µM) | 0.78 (≈ 3.25 µM) | 1.56 (≈ 6.49 µM)
